From ChEMBL document CHEMBL1124370 (1989)
Activity calls are given as the source filed them. The calls are words filed in the database; no cut-off is given here.

What was measured:
[1] = biological target: Aldo-keto reductase family 1 member B1 (Bos taurus) (UniProt P16116); assay: Inhibition of aldose reductase in partially purified bovine lens preparation at 10e-6 M.
How it was run: (§1)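 Aldose reductase partially purified from bovine lens, with the final chromatographic step of the earlier preparation omitted. Assay run in duplicate with test compound at 1 × 10^-6 M or 1 × 10^-7 M. Reported as % inhibition of enzymatic activity.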

Rattus norvegicus [2] = assay: In vivo inhibition of galactitol accumulation in the sciatic nerves of rat at a dose of 100 mg/kg/day; assay type: functional; conditions: Sciatic nerve
Rattus norvegicus [3] = assay: […] inhibition of sorbitol accumulation in rat sciatic nerves at 10e-5 M concentration; assay type: functional, Sciatic nerve
How it was run: (§2)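 Sciatic nerves were taken from male Sprague-Dawley rats (200–250 g) after CO2 euthanasia. Nerves were incubated 3 h at 37 °C under 95% air/5% CO2 in Hank's salts buffer, pH 7.4, with 50 mM glucose and (0–5)×10^-5 M compound, in triplicate. Nerve sorbitol was measured spectrofluorometrically in duplicate, and the read-out was % inhibition of sorbitol accumulation.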

Rattus norvegicus [4] = assay: In vivo inhibition of sorbitol accumulation in rat sciatic nerves at 10e-6 M concentration; assay type: functional, Sciatic nerve; how it was run: as §2
Rattus norvegicus [5] = assay: In vivo inhibition of galactitol accumulation in the diaphragm of rat at a dose of 100 mg/kg/day; assay type: functional
[6] = biological target: Aldo-keto reductase family 1 member B1 (Bos taurus) (UniProt P16116); assay: Inhibition of aldose reductase in partially purified bovine lens preparation at 10e-7 M concentration; how it was run: as §1
Rattus norvegicus [7] = assay: In vivo inhibition of galactitol accumulation in the sciatic nerves of rat at a dose of 10 mg/kg/day; assay type: functional; conditions: Sciatic nerve
Rattus norvegicus [8] = assay: In vivo inhibition of galactitol accumulation in the sciatic nerves of rat at a dose of 27 mg/kg/day; assay type: functional; conditions: Sciatic nerve
Rattus norvegicus [9] = assay: In vivo inhibition of galactitol accumulation in the diaphragm of rat at a dose of 10 mg/kg/day; assay type: functional
Rattus norvegicus [10] = assay: In vivo inhibition of galactitol accumulation in the diaphragm of rat. at a dose of 27 mg/kg/day; assay type: functional
Rattus norvegicus [11] = assay: In vivo inhibition of galactitol accumulation in the sciatic nerves of ratat a dose of 106 mg/kg/day; assay type: functional; conditions: Sciatic nerve
Rattus norvegicus [12] = assay: In vivo inhibition of galactitol accumulation in the diaphragm of rat at a dose of 106 mg/kg/day; assay type: functional
Rattus norvegicus [13] = assay: In vivo inhibition of galactitol accumulation in the sciatic nerves of rat at a dose of 48 mg/kg/day; NS=not significant; assay type: functional, organism-based; conditions: Sciatic nerve
Rattus norvegicus [14] = assay: […] inhibition of sorbitol accumulation in rat sciatic nerves at 10e-6 M concentration; NS=not significant; assay type: functional; conditions: Sciatic nerve; how it was run: as §2
Rattus norvegicus [15] = assay: In vivo inhibition of galactitol accumulation in the diaphragm of rat. at a dose of 48 mg/kg/day; NS =not significant; assay type: functional, organism-based
Rattus norvegicus [16] = assay: In vivo inhibition of galactitol accumulation in the diaphragm of rat at a dose of 4 mg/kg/day; assay type: functional
Rattus norvegicus [17] = assay: […] inhibition of sorbitol accumulation in rat sciatic nerves at 5*10e-6 M concentration; assay type: functional, Sciatic nerve; conditions: in the assay text read “In vitro” for “In vivo”
How it was run: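 Sciatic nerves from male Sprague-Dawley rats (200–250 g), removed after CO2 euthanasia, incubated ex vivo for 3 h at 37 °C under 95% air/5% CO2 in Hank's salts buffer, pH 7.4, with 50 mM glucose and 5 × 10^-6 M test compound. Triplicate incubations; nerve sorbitol measured in duplicate by spectrofluorometric assay. Reported as % inhibition of sorbitol accumulation.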

Rattus norvegicus [18] = assay: In vivo inhibition of galactitol accumulation in the sciatic nerves of rat at a dose of 4 mg/kg/day; assay type: functional; conditions: Sciatic nerve
[19] = biological target: Aldo-keto reductase family 1 member B1 (Bos taurus) (UniProt P16116); assay: […] inhibition of aldose reductase in partially purified bovine lens preparation at 10e-7 M concentration
How it was run: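 Enzyme partially purified from bovine lens by a published method, with the final chromatographic step omitted. Test compound was added at 1×10^-6 or 1×10^-7 M. Assays were run in duplicate, and the read-out was % inhibition of enzymatic activity.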

Rattus norvegicus [20] = assay: In vivo inhibition of galactitol accumulation in the diaphragm of rat at a dose of 67 mg/kg/day; NS =not significant; assay type: functional, organism-based
Rattus norvegicus [21] = assay: In vivo inhibition of galactitol accumulation in the sciatic nerves of rat at a dose of 67 mg/kg/day; NS=not significant; assay type: functional, organism-based; conditions: Sciatic nerve
Rattus norvegicus [22] = assay: In vivo inhibition of galactitol accumulation in the diaphragm of rat. at a dose of 50 mg/kg/day; NS=not significant; assay type: functional, organism-based
Rattus norvegicus [23] = assay: In vivo inhibition of galactitol accumulation in the sciatic nerves of rat at a dose of 50 mg/kg/day; NS=not significant; assay type: functional, organism-based; conditions: Sciatic nerve
Rattus norvegicus [24] = assay: In vivo inhibition of galactitol accumulation in the sciatic nerves of rat at a dose of 26 mg/kg/day; assay type: functional; conditions: Sciatic nerve
Rattus norvegicus [25] = assay: In vivo inhibition of galactitol accumulation in the diaphragm of rat. at a dose of 100 mg/kg/day; assay type: functional
Rattus norvegicus [26] = assay: In vivo inhibition of galactitol accumulation in the diaphragm of rat. at a dose of 26 mg/kg/day; assay type: functional
Rattus norvegicus [27] = assay: In vivo inhibition of sorbitol accumulation in rat sciatic nerves at 5*10e-5 M concentration; assay type: functional, Sciatic nerve; conditions: in the assay text read “In vitro” for “In vivo”; how it was run: as §2
Rattus norvegicus [28] = assay: In vivo inhibition of galactitol accumulation in the sciatic nerves of rat at a dose of 105 mg/kg/day; NS=not significant; assay type: functional, organism-based; conditions: Sciatic nerve
Rattus norvegicus [29] = assay: In vivo inhibition of galactitol accumulation in the diaphragm of rat at a dose of 105 mg/kg/day; NS=not significant; assay type: functional, organism-based

inhibition [1] [%]	inhibition [6] [%]	SMILES	Inhibition (Rattus norvegicus [3]) [%]	Inhibition (Rattus norvegicus [4]) [%]	further results
91	61	COc1ccc2c(C(=O)N(CC(=O)O)C(C)=O)cccc2c1C(F)(F)F	62	40	inhibition in vivo at 100 mg/kg/day (Rattus norvegicus [2]): 36%; inhibition in vivo at 100 mg/kg/day (Rattus norvegicus [5]): 39%
95	71	CSc1ccc2c(C(=S)N(C)CC(=O)O)cccc2c1C(F)(F)F	93	72	inhibition in vivo at 10 mg/kg/day (Rattus norvegicus [7]): 26%; inhibition in vivo at 27 mg/kg/day (Rattus norvegicus [8]): 64%; inhibition in vivo at 10 mg/kg/day (Rattus norvegicus [9]): 86%; inhibition in vivo at 27 mg/kg/day (Rattus norvegicus [10]): 90%
85	51	CSc1ccc2c(C(=O)N(C)CC(=O)O)cccc2c1C(F)(F)F	73	34	inhibition in vivo at 106 mg/kg/day (Rattus norvegicus [11]): 36%; inhibition in vivo at 106 mg/kg/day (Rattus norvegicus [12]): 73%

Further lines, the compound ahead of its results:

SMILES	inhibition [1] [%]	inhibition [6] [%]	Inhibition (Rattus norvegicus [3]) [%]	Inhibition (Rattus norvegicus [4]) [%]	further results
CCCOC(=O)N(CC(=O)O)C(=O)c1cccc2c(C(F)(F)F)c(OC)ccc12	90	81	62		inhibition (Rattus norvegicus [13]): inactive; inhibition (Rattus norvegicus [14]): inactive; inhibition (Rattus norvegicus [15]): inactive
O=C1NC(=O)[C@@]2(CCOc3ccc(F)cc32)N1 [SORBINIL]	45	10	96	27	inhibition in vivo at 4 mg/kg/day (Rattus norvegicus [16]): 69%; Inhibition (Rattus norvegicus [17]): 74%; inhibition in vivo at 4 mg/kg/day (Rattus norvegicus [18]): 55%
COc1ccc2c(C(=O)N(CC(=O)O)C(=O)OCc3ccccc3)cccc2c1C(F)(F)F	89		28		inhibition [19]: 66%; inhibition (Rattus norvegicus [14]): inactive; inhibition (Rattus norvegicus [20]): inactive; inhibition (Rattus norvegicus [21]): inactive
COc1ccc2c(C(=O)N(CC(=O)O)C(=O)c3ccccc3)cccc2c1C(F)(F)F	62	15	31	40	inhibition (Rattus norvegicus [22]): inactive; inhibition (Rattus norvegicus [23]): inactive
COc1ccc2c(/C(=N/C#N)N(C)CC(=O)O)cccc2c1C(F)(F)F	81	80			inhibition in vivo at 100 mg/kg/day (Rattus norvegicus [2]): 61%; inhibition in vivo at 26 mg/kg/day (Rattus norvegicus [24]): 30%; inhibition in vivo at 100 mg/kg/day (Rattus norvegicus [25]): 72%; Inhibition (Rattus norvegicus [17]): 70%; inhibition in vivo at 26 mg/kg/day (Rattus norvegicus [26]): 44%; Inhibition (Rattus norvegicus [27]): 81%
COc1ccc2c(C(=O)N(CC(=O)O)C(=O)OCC(C)(C)C)cccc2c1C(F)(F)F	64	18	37	28	inhibition (Rattus norvegicus [28]): inactive; inhibition (Rattus norvegicus [29]): inactive
